ERAP1 HTS inh: ERAP1 (human) enzyme inhibition | Q9NZ08 | recombinant ERAP1, Leu-AMC fluorescence, 60 min | inhibition, % at 10.7 µM | 340,000 tested, 0.15% active | AID 652197;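 active = mean replicate inhibition of at least 30%, or all replicates individually reaching that 30% level; inactive = mean below 30% and not every replicate reaching it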;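 also: 0% = neutral control wells and 100% = L-leucinethiol positive control wells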
Target sequence (Q9NZ08 whole entry, looked up): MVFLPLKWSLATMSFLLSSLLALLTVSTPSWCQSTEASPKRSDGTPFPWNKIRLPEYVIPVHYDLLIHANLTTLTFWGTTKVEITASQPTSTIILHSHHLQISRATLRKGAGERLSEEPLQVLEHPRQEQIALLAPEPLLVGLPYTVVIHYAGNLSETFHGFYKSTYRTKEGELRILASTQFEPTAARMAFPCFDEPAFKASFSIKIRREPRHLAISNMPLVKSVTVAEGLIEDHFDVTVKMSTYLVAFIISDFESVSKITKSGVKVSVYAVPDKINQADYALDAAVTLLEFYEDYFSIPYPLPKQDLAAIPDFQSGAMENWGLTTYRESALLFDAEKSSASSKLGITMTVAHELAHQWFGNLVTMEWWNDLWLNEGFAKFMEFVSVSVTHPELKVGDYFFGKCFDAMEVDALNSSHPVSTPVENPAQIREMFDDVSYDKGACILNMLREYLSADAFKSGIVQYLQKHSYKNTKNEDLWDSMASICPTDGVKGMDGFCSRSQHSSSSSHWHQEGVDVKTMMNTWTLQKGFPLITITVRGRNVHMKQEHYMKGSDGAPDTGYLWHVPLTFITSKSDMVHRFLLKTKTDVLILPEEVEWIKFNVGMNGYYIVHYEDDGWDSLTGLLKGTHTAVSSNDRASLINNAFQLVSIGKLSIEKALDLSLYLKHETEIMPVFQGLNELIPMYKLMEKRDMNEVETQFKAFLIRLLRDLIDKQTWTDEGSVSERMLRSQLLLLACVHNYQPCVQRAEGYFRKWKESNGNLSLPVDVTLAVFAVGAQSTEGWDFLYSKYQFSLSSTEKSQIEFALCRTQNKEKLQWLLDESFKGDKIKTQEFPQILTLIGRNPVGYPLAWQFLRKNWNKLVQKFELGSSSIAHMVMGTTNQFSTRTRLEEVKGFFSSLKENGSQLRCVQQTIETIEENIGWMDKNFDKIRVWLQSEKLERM
CASP6 VEID inh: blocks human caspase-6 cleavage activity | P55212 | purified caspase-6, Z-VEID-R110 cleavage fluorescence | inhibition, % at 12.5 µM | 350,000 tested, 0.53% active | AID 686996;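 active = mean inhibition across replicates at least about 35%, with every replicate also reaching that limit, limit read from the data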;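 also: 0% = median of neutral control wells and 100% = no fluorescence left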
ARNT TACC3 PPI: disruptors of human ARNT/TACC3 interaction | Q9Y6A5 | AID 623870 | 390,000 tested, 0.66% active | AlphaScreen His-ARNT PAS-B/GST-TACC3 binding, luminescence; TACC3 fragment carries E629A point mutation | inhibition, % at 9.99 µM;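 active = mean inhibition of replicates at least 50% and at least half of replicates each reaching 50%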;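 also: 0% = complete ARNT plus TACC3 wells and 100% = ARNT alone without TACC3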
PGC1a acetyl inh: lowers PGC1a acetylation signal in U2OS cells; AlphaScreen anti-acetyl-lysine; with virally co-expressed GCN5 acetyltransferase; inhibition, % at 15.6 µM; 350,000 tested, 0.17% active; AID 651687;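 active = every replicate shows inhibition of at least 40%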;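 also: 0% = neutral control wells and 100% = positive control wells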
S100A4 inh HTS: blocks human S100A4 binding to myosin IIA peptide; inhibition, % at 10.7 µM; AID 652163; S100A4/TAMRA-MyoIIA peptide fluorescence polarization; 360,000 tested, 0.14% active;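 active = mean inhibition of at least 70% across replicates, with every replicate also reaching that level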
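assay system = human S100A4 monomer with TAMRA-labelled myosin IIA peptide | also added = labelled myosin peptide probe, 5 nM | incubation = 5 min between mix addition and reading | control set = DMSO and TFP controls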
rRNA inh HTS: selective bacterial rRNA inhibition in E. coli | E. coli WT GFP vs humanized-ribosome RFP mutants, fluorescence, 24 h; stronger effect = lower value; DMSO median 0, no signal -100 | GFP signal change (wild-type ribosome), % (test concentration not listed) | 350,000 tested, 1.6% active;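 active = significant combined selectivity score with lowered wild-type GFP, culture density cut under 30%, mutant RFP and density less affected; inactive = any of these conditions unmet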
* = called active by the depositor; ? = inconclusive; / = not tested or not shown; ! = not active in a repeat. Compounds with a hit are over-represented: about 2.4% of the library has one in this group of screens.

SMILES	ERAP1 HTS inh	CASP6 VEID inh	ARNT TACC3 PPI	PGC1a acetyl inh	S100A4 inh HTS	rRNA inh HTS
CCCNC(=O)N1[C@H](CO)[C@@H]2c3ccccc3N(C(=O)c3ccccc3)C[C@@H]21	1	/	-5	-12	-5	-6
COCC(=O)N1CC2(CCN(Cc3nccs3)CC2)c2c(n(C)c3cc(OC)ccc23)[C@@H]1CO	0	-2	/	0	-1	-3
Cc1cccc(COc2ccc(/C=C3/C(=O)N(C)C(=S)N3C)cc2)c1	-5	0	-1	71*	-4	6
Fc1ccc(NC(=S)Nc2cc(-c3ccccc3)[nH]n2)cc1Cl	-1	1	0	-4	-6	-54*
CC(=O)Nc1ccc(NC(=O)c2ccc(Cl)c(S(=O)(=O)N3CCc4ccccc43)c2)cc1	-4	-2	-11	0	55	-1
CN(C)c1ccc2c(c1)[C@@H]1C[C@@H](CC(=O)NCc3ccncc3)O[C@@H](CO)[C@@H]1O2	3	0	10	5	-6	2
COc1ccc(C(=O)NCc2cc(C)nc3ccccc23)cc1OC	3	4	2	3	2	-4
O=C(Nc1ccc(Cl)cc1)N[C@@H]1CC[C@H](CCNC(=O)c2ccccc2F)O[C@H]1CO	1	-1	-33	2	?	-5
CC1(C)CC(=O)C=C(c2ccc(COC(=O)Cc3ccccc3)cc2)C1=O	/	2	/	10	-1	-22*
Cc1ccccc1OCC(=O)Nc1ccc2[nH]ncc2c1	-2	1	-11	-1	-1	-21*
C/C(CC(=O)Nc1cc(C)ccn1)=N\NC(=O)c1cccc(C)c1O	1	53*	14	-25	-7	-57
CC1(C)CC(=O)C=C(NCc2ccco2)C1	/	/	-14	40*	/	/
CC(C)c1csc2nc3n(c(=O)c12)CCCCC3	-3	-4	-5	-8	7	-33*
COc1ccc2cc(CN(Cc3cccnc3)Cc3nnnn3Cc3ccccc3)c(=O)[nH]c2c1	-3	4	/	/	-7	-28*
COc1cccc(N=Nc2ccc3ccccc3c2O)c1	-8	-1	5	/	122*	1
Nc1c2ccccc2nc2ccccc12	61*	-5	9	12	-1	-43*!
CC(=O)n1nc(-c2ccccc2)nc1NCc1ccc(N(C)C)cc1	-1	2	7	-2	-17	-25*
CC(=O)c1c(COC(=O)c2ccccc2Cl)nc2ccccc2[n+]1[O-]	3	3	11	6	-1	-35*
Cc1ccc(N2NC(=O)/C(=C/c3ccc(-c4ccc(Cl)c(C(=O)O)c4)o3)C2=O)cc1C	0	3	-7	0	4	9
C[C@@H]1CN([C@@H](C)CO)C(=O)Cc2cc(NS(=O)(=O)c3ccccc3)ccc2O[C@H]1CN(C)Cc1ccc2c(c1)OCO2	-1	0	4	-3	-15	-3
CCCCC(NC(=O)Cc1c(C)c2cc3c(-c4ccccc4)coc3c(C)c2oc1=O)C(=O)O (stereo not drawn)	6	60*	23	0	27	-14
COc1ccc(CNCc2cccc(Oc3ccccc3)c2)cc1	3	-1	4	4	22	-25*
COC(=O)c1ccc(=O)c2nc3/c(=C/O)c(O)cc(=O)c3[nH]c12	3	66*	59*	6	-16	-13
N#C[C@@H]1[C@H](c2ccccc2-c2cccc(F)c2)[C@H](CO)N1C(=O)c1cccnc1	-4	-1	/	6	7	-5
COc1ccc2c3c(n(C)c2c1)[C@H](CO)N(C)CC31CCN(S(C)(=O)=O)CC1	/	/	/	/	/	-5
COc1cccc(-c2ccc(C3[C@@H]4CN(Cc5cccc(F)c5)C[C@H]3N4)cc2)c1 (stereo partly drawn)	0	1	/	97*!	-9	-59
O=C1CSC(=S)N1N=Cc1ccc(Cl)s1	-2	29	61*	/	-39	/
CC(=O)Nc1ccc2nc(NC(=O)C(Cl)(Cl)Cl)sc2c1	-2	3	1	/	-1	-37*
COc1ccc2c3c([nH]c2c1)[C@@H](CO)N(C(=O)NC(C)C)CC31CCN(C(=O)NC(C)C)CC1	-1	1	/	/	-1	1
